# Calls of active or inactive are those of the source. The calls are words filed in the database; no cut-off is given here.
# What was measured:
# Enterococcus faecalis [1] = experiment: Bacteriostatic activity against vancomycin resistant Enterococcus feacalis NCTC12204 at 4 times MIC measured at 0 to 24 hrs by time kill assay
# Enterococcus faecalis [2] = experiment: Antibacterial activity against vancomycin sensitive Enterococcus faecalis NCTC775 measured after overnight incubation by microbroth dilution method; type: functional
# How it was run: (§1)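 Microbroth dilution: DMSO stocks diluted in water, 2-fold series. Overnight TSB cultures back-diluted to OD 0.01 and mixed 1:1 with compound. Incubated overnight at 37 °C; MIC taken as lowest concentration without visible growth (<0.1 OD600). Run in duplicate; matching DMSO levels checked for effect on growth.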
# Staphylococcus aureus [3] = experiment: Antibacterial activity against methicillin sensitive Staphylococcus aureus NCTC 6571 measured after overnight incubation by microbroth dilution method; type: functional
# How it was run: as §1
# Staphylococcus aureus [4] = experiment: Antibacterial activity against methicillin resistant Staphylococcus aureus NCTC13277 measured after overnight incubation by microbroth dilution method; type: functional
# How it was run: as §1
# Enterococcus faecalis [5] = experiment: Antibacterial activity against vancomycin resistant Enterococcus faecalis NCTC12204 measured after overnight incubation by microbroth dilution method; type: functional
# How it was run: as §1
# Klebsiella pneumoniae [6] = experiment: Antibacterial activity against Klebsiella pneumoniae NCTC13368 measured after overnight incubation by microbroth dilution method; type: functional
# How it was run: (§2)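 Microbroth dilution MIC. Compound DMSO stocks were diluted in water as a 2-fold series. Overnight TSB cultures were back-diluted to OD 0.01 and mixed 1:1 with compound. Plates were incubated overnight at 37 °C. MIC was the lowest concentration without visible growth (<0.1 OD600), run in duplicate.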
# Pseudomonas aeruginosa [7] = experiment: Antibacterial activity against Pseudomonas aeruginosa PAO1 measured after overnight incubation by microbroth dilution method; type: functional
# How it was run: as §2
# HeLa = experiment: Cytotoxicity again human HeLa cells measured after 24 hrs by XTT assay; type: cell-based
# How it was run: (§3)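 Cells were grown in EMEM with glutamine, 10% FBS and non-essential amino acids at 37 °C, 10% CO2. Seeding was 1 x 10^5 cells/mL (HEK293) or 4 x 10^4 cells/mL (HeLa), then 24 h adherence. Doubling compound dilutions were applied for 24 h. XTT/PMS was added for 4 h in the dark, with absorbance read at 450 nm. Untreated cells were the 100% control and water-treated cells the 0% control; IC50 was fitted.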
# Staphylococcus aureus [8] = experiment: Bacteriostatic activity against methicillin resistant Staphylococcus aureus NCTC13616 at 4 times MIC measured at 0 to 24 hrs by time kill assay
# Acinetobacter baumannii [9] = experiment: Antibacterial activity against Acinetobacter baumannii AYE measured after overnight incubation by microbroth dilution method; type: functional
# How it was run: as §2
# Enterococcus faecium = experiment: Antibacterial activity against Enterococcus faecium NCTC12204 assessed as generation of drug resistance at 2 times MIC measured after 48 hrs by agar-based microbroth dilution method
# Pseudomonas aeruginosa [10] = experiment: Antibacterial activity against Pseudomonas aeruginosa NCTC13437 measured after overnight incubation in presence of polymyxin B nonapeptide by microbroth dilution method; type: functional
# Acinetobacter baumannii [11] = experiment: Antibacterial activity against Acinetobacter baumannii ATCC 17978 measured after overnight incubation in presence of phenylalanine arginine beta-naphthylamide by microbroth dilution method; type: functional
# How it was run: as §2
# [12] = Inhibition of Staphylococcus aureus DNA gyrase subunit A2B2 using relaxed pBR322 DNA as substrate measured after 30 mins in presence of ATP by ethidium bromide-based gel electrophoresis
# How it was run: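 Supercoiling assay with S. aureus wild-type or S84L gyrase and relaxed pBR322, with or without varying compound, at 37 °C for 30 min. The reaction was stopped with STEB and extracted with chloroform:isoamyl alcohol (24:1). The aqueous phase was run on a 1% agarose gel and the supercoiled band quantified. IC50 came from at least three independent replicates.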
# Pseudomonas aeruginosa [13] = experiment: Antibacterial activity against Pseudomonas aeruginosa PAO1 measured after overnight incubation in presence of phenylalanine arginine beta-naphthylamide by microbroth dilution method; type: functional
# How it was run: as §2
# Klebsiella pneumoniae [14] = experiment: Antibacterial activity against Klebsiella pneumoniae NCTC13368 measured after overnight incubation in presence of phenylalanine arginine beta-naphthylamide by microbroth dilution method; type: functional
# How it was run: as §2
# Topoisomerase IV = Topoisomerase IV (Staphylococcus aureus, UniProt P0C1S7+P0C1U9); experiment: Inhibition of Staphylococcus aureus topoisomerase-4 expressed in Escherichia coli assessed as relaxation of pBR322 substrate measured after 30 mins by agarose gel electrophoresis
# Acinetobacter baumannii [15] = experiment: Antibacterial activity against Acinetobacter baumannii AYE measured after overnight incubation in presence of phenylalanine arginine beta-naphthylamide by microbroth dilution method; type: functional
# How it was run: as §2
# Escherichia coli [16] = experiment: Antibacterial activity against Escherichia coli NCTC12923 measured after overnight incubation by microbroth dilution method; type: functional
# How it was run: as §2
# Staphylococcus aureus [17] = experiment: Antibacterial activity against methicillin resistant Staphylococcus aureus NCTC13616 measured after overnight incubation by microbroth dilution method; type: functional
# How it was run: as §1
# Klebsiella pneumoniae [18] = experiment: Antibacterial activity against Klebsiella pneumoniae M6 measured after overnight incubation in presence of polymyxin B nonapeptide by microbroth dilution method; type: functional
# Enterococcus faecalis [19] = experiment: Antibacterial activity against vancomycin resistant Enterococcus faecalis NCTC12201 measured after overnight incubation by microbroth dilution method; type: functional
# How it was run: as §1
# Pseudomonas aeruginosa [20] = experiment: Antibacterial activity against Pseudomonas aeruginosa PAO1 measured after overnight incubation in presence of polymyxin B nonapeptide by microbroth dilution method; type: functional
# Acinetobacter baumannii [21] = experiment: Antibacterial activity against Acinetobacter baumannii ATCC 17978 measured after overnight incubation in presence of polymyxin B nonapeptide by microbroth dilution method; type: functional
# DNA gyrase = DNA gyrase (Staphylococcus aureus, UniProt P0A0K8+P20831, S84L); experiment: Inhibition of Staphylococcus aureus DNA gyrase S84L mutant; type: protein-complex assay
# HEK293 = experiment: Cytotoxicity again human HEK293 cells measured after 24 hrs by XTT assay; type: cell-based; settings: HEK293, 24 h
# How it was run: as §3
# Acinetobacter baumannii [22] = experiment: Antibacterial activity against Acinetobacter baumannii AYE measured after overnight incubation in presence of polymyxin B nonapeptide by microbroth dilution method; type: functional
# Klebsiella pneumoniae [23] = experiment: Antibacterial activity against Klebsiella pneumoniae M6 measured after overnight incubation by microbroth dilution method; type: functional
# How it was run: as §2
# Escherichia coli [24] = experiment: Antibacterial activity against Escherichia coli NCTC12923 measured after overnight incubation in presence of polymyxin B nonapeptide by microbroth dilution method; type: functional
# Acinetobacter baumannii [25] = experiment: Antibacterial activity against Acinetobacter baumannii ATCC 17978 measured after overnight incubation by microbroth dilution method; type: functional
# How it was run: as §2
# Pseudomonas aeruginosa [26] = experiment: Antibacterial activity against Pseudomonas aeruginosa NCTC13437 measured after overnight incubation by microbroth dilution method; type: functional
# How it was run: as §2
# Escherichia coli [27] = experiment: Antibacterial activity against Escherichia coli NCTC12923 measured after overnight incubation in presence of phenylalanine arginine beta-naphthylamide by microbroth dilution method; type: functional
# How it was run: as §2
# Staphylococcus aureus [28] = experiment: Antibacterial activity against Staphylococcus aureus NCTC13616 assessed as generation of drug resistance at 2 times MIC measured after 48 hrs by agar-based microbroth dilution method; type: functional
# How it was run: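 Agar method: exponentially growing bacteria, in known numbers, plated on agar with doubling compound concentrations at and above the MIC; incubated 48 hours. Colonies growing above the MIC were picked and re-tested by microbroth MIC for raised resistance. Resistance frequency reported at 2xMIC.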
# Klebsiella pneumoniae [29] = experiment: Antibacterial activity against Klebsiella pneumoniae M6 measured after overnight incubation in presence of phenylalanine arginine beta-naphthylamide by microbroth dilution method; type: functional
# How it was run: as §2
# Pseudomonas aeruginosa [30] = experiment: Antibacterial activity against Pseudomonas aeruginosa NCTC13437 measured after overnight incubation in presence of phenylalanine arginine beta-naphthylamide by microbroth dilution method; type: functional
# How it was run: as §2
# Klebsiella pneumoniae [31] = experiment: Antibacterial activity against Klebsiella pneumoniae NCTC13368 measured after overnight incubation in presence of polymyxin B nonapeptide by microbroth dilution method; type: functional
# Staphylococcus aureus [32] = experiment: Bactericidal activity against methicillin resistant Staphylococcus aureus NCTC13616 at 4 times MIC measured at 0 to 24 hrs by time kill assay; type: functional, organism-based
# How it was run: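 Overnight cultures back-diluted to OD 0.01 in glass universals, compound added at 4 x MIC, 37 °C with shaking at 200 rpm. Sampled at 0, 2, 4, 6 and 24 h; CFU/mL counted by Miles-Misra; untreated control included.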
Compound,Activity (Enterococcus faecalis [1]),MIC (Enterococcus faecalis [2]) [µg/mL],MIC (Staphylococcus aureus [3]) [µg/mL],MIC (Staphylococcus aureus [4]) [µg/mL],MIC (Enterococcus faecalis [5]) [µg/mL],MIC (Klebsiella pneumoniae [6]) [µg/mL],MIC (Pseudomonas aeruginosa [7]) [µg/mL],IC50 (HeLa) [µg/mL],MIC (Acinetobacter baumannii [9]) [µg/mL],Activity (Enterococcus faecium),MIC (Pseudomonas aeruginosa [10]) [µg/mL],MIC (Acinetobacter baumannii [11]) [µg/mL],MIC (Pseudomonas aeruginosa [13]) [µg/mL],MIC (Klebsiella pneumoniae [14]) [µg/mL],MIC (Acinetobacter baumannii [15]) [µg/mL],MIC (Escherichia coli [16]) [µg/mL],MIC (Staphylococcus aureus [17]) [µg/mL],MIC (Klebsiella pneumoniae [18]) [µg/mL],MIC (Enterococcus faecalis [19]) [µg/mL],MIC (Pseudomonas aeruginosa [20]) [µg/mL],also measured
Cc1c(CNC2CCC(NC(=N)N)CC2)cc(-c2ccc(Cl)cc2)n1-c1ccc(Cl)cc1 (stereo not given),Active,8,2,4,4,128,128,11.7 to 18.9,64 to 128,<9.4e-08,16,16,128,128,64,8,2 to 4,64,16,128,Activity (Staphylococcus aureus [8]): Active; IC50 [12]: 7.48 µg/mL; IC50 (Topoisomerase IV): 61.2 µM; MIC (Acinetobacter baumannii [21]): 16 µg/mL; IC50 (DNA gyrase): 15.4 µM; IC50 (HEK293): 11.7 to 18.9 µg/mL; MIC (Acinetobacter baumannii [22]): 32 µg/mL; MIC (Klebsiella pneumoniae [23]): 32 µg/mL; MIC (Escherichia coli [24]): 4 µg/mL; MIC (Acinetobacter baumannii [25]): 16 µg/mL; MIC (Pseudomonas aeruginosa [26]): 16 µg/mL; MIC (Escherichia coli [27]): 8 µg/mL; Activity (Staphylococcus aureus [28]): <7.6e-08; MIC (Klebsiella pneumoniae [29]): 64 µg/mL; MIC (Pseudomonas aeruginosa [30]): 64 µg/mL; MIC (Klebsiella pneumoniae [31]): 128 µg/mL
Cc1c(CNC2CCCCC2)cc(-c2ccc(C(C)C)cc2)n1-c1ccc(Cl)cc1,Active,4,4,4,2,> 128,> 128,2.4 to 3,> 128,<9.4e-08,32,8,> 128,> 128,8,> 128,4,128,4,8,Activity (Staphylococcus aureus [32]): Active; MIC (Acinetobacter baumannii [21]): 2 µg/mL; IC50 (DNA gyrase): 69.1 µM; IC50 (HEK293): 2.4 to 3 µg/mL; MIC (Acinetobacter baumannii [22]): 8 µg/mL; MIC (Klebsiella pneumoniae [23]): > 128 µg/mL; MIC (Escherichia coli [24]): 2 µg/mL; MIC (Acinetobacter baumannii [25]): 32 µg/mL; MIC (Pseudomonas aeruginosa [26]): > 128 µg/mL; MIC (Escherichia coli [27]): 16 µg/mL; Activity (Staphylococcus aureus [28]): <7.6e-08; MIC (Klebsiella pneumoniae [29]): > 128 µg/mL; MIC (Pseudomonas aeruginosa [30]): > 128 µg/mL; MIC (Klebsiella pneumoniae [31]): > 128 µg/mL

# — ChEMBL document CHEMBL4359823, “Switching on the activity of 1,5-diaryl-pyrrole derivatives against drug-resistant ESKAPE bacteria: Structure-activity relationships and mode of action studies” (Eur J Med Chem, 2019)
